Assays:
Rattus norvegicus [1] = species: Rattus norvegicus; assay: Percent change in blood glucose concentration in glucose-primed rat to that of control rats.; assay type: functional
In short: (§1)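 Male Sprague-Dawley rats (140-150 g), groups of six, fasted 16 h, then given 100 mg glucose sc in 0.5 mL isotonic NaCl. Test compound given orally right after as an aqueous carboxymethylcellulose suspension (0.5 mL); controls received vehicle. Blood was taken by cardiac puncture under light ether anesthesia 2 h later. Glucose measured by Autoanalyzer modification of Hoffman method; mean percent change versus control group.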

Rattus norvegicus [2] = assay: Blood glucose concentration at 2 hours after the administration in glucose-primed rat; assay type: functional; in short: as §1
Rattus norvegicus [3] = assay: Blood glucose concentration 2 hours after the administration in glucose-primed rat at 100 mg/kg.; assay type: functional; in short: as §1
Rattus norvegicus [4] = assay: Percent reduction in blood glucose after perorally administration of compound at 100 mg/kg in glucose-primed rat; assay type: functional; conditions: route oral; in short: as §1
Cavia porcellus [5] = assay: Percent reduction in blood glucose after perorally administration of compound at 100 mg/kg in normal fasted guinea pig; assay type: functional; conditions: route oral
In short: (§2)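 Hartley guinea pigs (450-500 g), male and female, grouped by sex in fours, food withheld 18 h, water allowed. Zero-time blood taken by cardiac puncture, then oral dosing, with a second cardiac sample 5 h later. Reported as percent change in blood glucose relative to the pretreatment value.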

Rattus norvegicus [6] = assay: Percent reduction in blood glucose after perorally administration of compound at 25 mg/kg in adrenalectomized rat; assay type: functional; conditions: route oral
Rattus norvegicus [7] = assay: Percent reduction in blood glucose after perorally administration of compound at 100 mg/kg in non-glucose-primed rat; assay type: functional; conditions: route oral
Rattus norvegicus [8] = assay: Percent reduction in blood glucose after perorally administration of compound at 50 mg/kg in glucose-primed rat; assay type: functional; conditions: route oral; in short: as §1
[9] = Lethal dose after peroral administration in mouse; conditions: in vivo, po
Rattus norvegicus [10] = assay: Percent reduction in blood glucose after perorally administration of compound at 25 mg/kg in glucose-primed rat; assay type: functional; conditions: route oral; in short: as §1
[11] = Lethal dose after intraperitoneal administration in mouse; conditions: in vivo, ip
Rattus norvegicus [12] = assay: Percent reduction in blood glucose after perorally administration of compound at 300 mg/kg in alloxanized rat; assay type: functional; conditions: route oral
In short: (§3)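 Male Sprague-Dawley rats (180-220 g) made diabetic with 225 mg/kg alloxan monohydrate intraabdominally; glucosuria checked by reagent strip after 3 days, positives grouped in sixes. Control tail-vein blood taken, oral compound given, blood resampled at 5 h. Reported as percent change in blood glucose versus pretreatment.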

Cavia porcellus [13] = assay: Percent reduction in blood glucose after perorally administration of compound at 30 mg/kg in normal fasted guinea pig; assay type: functional; conditions: route oral; in short: as §2
Rattus norvegicus [14] = assay: Percent reduction in blood glucose after perorally administration of compound at 300 mg/kg in non-glucose-primed rat; conditions: route oral
Rattus norvegicus [15] = assay: Percent reduction in blood glucose after perorally administration of compound at 29.2 mg/kg in alloxanized rat; assay type: functional; conditions: route oral; in short: as §3
Rattus norvegicus [16] = assay: Percent reduction in blood glucose after perorally administration of compound at 120 mg/kg in non-glucose-primed rat; assay type: functional; conditions: route oral
Cavia porcellus [17] = assay: Percent reduction in blood glucose after perorally administration of compound at 25 mg/kg in normal fasted guinea pig; assay type: functional; conditions: route oral; in short: as §2
Rattus norvegicus [18] = assay: Percent reduction in blood glucose after perorally administration of compound at 80 mg/kg in non-glucose-primed rat; assay type: functional; conditions: route oral
Rattus norvegicus [19] = assay: Percent reduction in blood glucose after perorally administration of compound at 100 mg/kg in alloxanized rat; assay type: functional; conditions: route oral; in short: as §3
Cavia porcellus [20] = assay: Percent reduction in blood glucose after perorally administration of compound at 125 mg/kg in normal fasted guinea pig; assay type: functional; conditions: route oral; in short: as §2
Rattus norvegicus [21] = assay: Percent reduction in blood glucose after perorally administration of compound at 500 mg/kg in glucose-primed rat; assay type: functional; conditions: route oral; in short: as §1
Rattus norvegicus [22] = assay: Percent reduction in blood glucose after perorally administration of compound at 20 mg/kg in adrenalectomized rat; assay type: functional; conditions: route oral
Rattus norvegicus [23] = assay: Percent reduction in blood glucose after perorally administration of compound at 10 mg/kg in adrenalectomized rat(p= 0.05); assay type: functional; conditions: route oral
Cavia porcellus [24] = assay: Percent reduction in blood glucose after perorally administration of compound at 160 mg/kg in normal fasted guinea pig; assay type: functional; conditions: route oral; in short: as §2
Rattus norvegicus [25] = assay: Percent reduction in blood glucose after perorally administration of compound at 250 mg/kg in glucose-primed rat; assay type: functional; conditions: route oral; in short: as §1
Rattus norvegicus [26] = assay: Percent reduction in blood glucose after perorally administration of compound at 25 mg/kg in non-glucose-primed rat; assay type: functional; conditions: route oral
Rattus norvegicus [27] = assay: Percent reduction in blood glucose after perorally administration of compound at 10 mg/kg in glucose-primed rat; assay type: functional; conditions: route oral; in short: as §1
Cavia porcellus [28] = assay: Percent reduction in blood glucose after perorally administration of compound at 150 mg/kg in normal fasted guinea pig; assay type: functional; conditions: route oral; in short: as §2
Rattus norvegicus [29] = assay: Percent reduction in blood glucose after perorally administration of compound at 100 mg/kg in non-glucose-primed rat; conditions: route oral
Rattus norvegicus [30] = assay: Percent reduction in blood glucose after perorally administration of compound at 25 mg/kg in adrenalectomized rat; conditions: route oral

Compound | Change (Rattus norvegicus [1]) [%] | Blood glucose (Rattus norvegicus [2]) [%] | Blood glucose (Rattus norvegicus [3]) [%] | other results
COC(=O)c1cc(C)n(/C(=N\c2ccc(C)cc2)c2ccccc2)n1 | 18.9 | 71.9 | – | –
COC(=O)c1cc(C)n(/C(=N\CC(C)C)c2cccc(C(F)(F)F)c2)n1 | 25.2 | – | 62.2 | –
COC(=O)c1cc(C)n(/C(=N\c2ccc(C)cc2)c2ccc(C)cc2)n1 | 25.4 | 60.4 | – | –
COC(=O)c1cc(C)n(/C(=N\C2CCCCC2)c2ccccc2OC)n1 | 20.5 | 68.4 | – | –
COC(=O)c1cc(C)n(/C(=N\CC(C)C)c2ccccc2)n1 | 25.5 | – | 59.7 | –
Cc1cc(C)n(/C(=N\CC(C)C)c2ccccc2)n1 | 10.6 | – | 62.8 | –
CC/N=C(/c1ccccc1)n1nc(C)cc1C | 24.7 | – | 58.6 | –
COC(=O)c1cc(C)n(/C(=N\CC(C)C)c2ccc(F)cc2)n1 | 1.3 | – | 68.9 | –
COC(=O)c1cc(C)n(/C(=N\c2ccc(OC)cc2)c2ccccc2)n1 | 40 | 62.2 | – | Reduction (Rattus norvegicus [4]): 51.3%; Reduction (Cavia porcellus [5]): 21%; Reduction (Rattus norvegicus [6]): 44.3%; Reduction (Rattus norvegicus [7]): 31.5%; Reduction (Rattus norvegicus [8]): 33.8%; LD50 [9]: 1000 mg/kg; Reduction (Rattus norvegicus [10]): 35.2%; LD50 [11]: 1000 mg/kg; Reduction (Rattus norvegicus [12]): 49%
COC(=O)c1cc(-c2ccc(Cl)cc2)n(/C(=N\c2ccc(Cl)cc2)c2ccccc2)n1 | 1.2 | – | 77.7 | –
COC(=O)c1cc(C)n(/C(=N\c2ccccc2)c2ccccc2)n1 | 34.3 | 58 | – | –
COC(=O)c1cc(C)n(/C(=N\c2cccc(C(F)(F)F)c2)c2ccccc2)n1 | 33.5 | 57.9 | – | –
CCCCNC(=N)NC(=N)N [BUFORMIN] | – | – | – | Reduction (Cavia porcellus [13]): 50%; Reduction (Rattus norvegicus [4]): 0%; Reduction (Rattus norvegicus [14]): 25.9%; LD50 [9]: 300 mg/kg; Reduction (Rattus norvegicus [15]): 21.9%; LD50 [11]: 140 mg/kg
COC(=O)c1cc(C)n(/C(=N\c2cccc(C)c2C)c2ccccc2)n1 | 8.3 | – | 75.6 | –
COC(=O)c1cc(-c2ccc(Cl)cc2)n(/C(=N\c2ccc(C)cc2)c2ccc(C)cc2)n1 | 9 | – | 69.8 | –
COC(=O)c1cc(C)n(/C(=N\CC(C)C)c2ccc(C)cc2)n1 | 19 | – | 65.2 | –
COC(=O)c1cc(C)n(/C(=N\c2ccc(Cl)cc2)c2ccccc2)n1 | 5.5 | – | 78.7 | –
COC(=O)c1cc(-c2ccc(Cl)cc2)n(/C(=N\C2CCCCC2)c2ccccc2)n1 | 4.4 | – | 84.9 | –
Cc1cc(C)n(/C(=N\c2ccccc2)c2ccccc2)n1 | 18.3 | 72.1 | – | –
COC(=O)c1cc(-c2ccc(Cl)cc2)n(/C(=N\c2ccccc2)c2ccccc2)n1 | 5.6 | – | 81.1 | –

Compound | Change (Rattus norvegicus [1]) [%] | Blood glucose (Rattus norvegicus [2]) [%] | Blood glucose (Rattus norvegicus [3]) [%] | other results
CCCC/N=C(/c1ccccc1)n1nc(C(=O)OC)cc1C | 21.2 | – | 66.1 | –
COC(=O)c1cc(-c2ccc(Cl)cc2)n(/C(=N\c2ccccc2)c2ccccc2C)n1 | 6.3 | – | 71.1 | –
Cc1cc(C)n(/C(=N\C2CCCCC2)c2ccccc2)n1 | 13.6 | – | 69.8 | –
COC(=O)c1cc(C)n(/C(=N\c2ccccc2)c2ccc(Cl)c(Cl)c2)n1 | 24.3 | 101.5 | – | –
COC(=O)c1cc(C)n(/C(=N\CCC(C)C)c2ccccc2)n1 | 1.3 | – | 91.3 | –
COC(=O)c1cc(C)n(/C(=N\c2ccccc2)c2ccccc2Cl)n1 | 8.9 | – | 70 | –
N=C(N)NC(=N)NCCc1ccccc1 [PHENFORMIN] | – | – | – | Reduction (Rattus norvegicus [4]): 0%; Reduction (Rattus norvegicus [16]): 52.9%; Reduction (Cavia porcellus [17]): 46%; Reduction (Rattus norvegicus [18]): 25.3%; Reduction (Rattus norvegicus [19]): 62%
COC(=O)c1cc(C)n(/C(=N\c2ccccc2OC)c2ccccc2)n1 | 35.1 | 96 | – | –
Cc1ccc(S(=O)(=O)NC(=O)NN2CCCCCC2)cc1 [TOLAZAMIDE] | – | – | – | Reduction (Cavia porcellus [20]): 26.7%; Reduction (Rattus norvegicus [21]): 51.1%; Reduction (Cavia porcellus [5]): 33.5%; Reduction (Rattus norvegicus [22]): 85.6%; Reduction (Rattus norvegicus [23]): 75.8%; LD50 [9]: 1000 mg/kg; Reduction (Rattus norvegicus [10]): 50%; Reduction (Cavia porcellus [24]): 25%; LD50 [11]: 1000 mg/kg; Reduction (Rattus norvegicus [25]): 42.9%; Reduction (Rattus norvegicus [26]): 29.4%; Reduction (Rattus norvegicus [27]): 28.1%; Reduction (Cavia porcellus [28]): 30.4%; Reduction (Rattus norvegicus [19]): 0%
CCC/N=C(/c1ccccc1)n1nc(C(=O)OC)cc1C | 6.2 | – | 80.5 | –
COC(=O)c1cc(C)n(/C(=N\c2ccccc2)c2ccccc2OC)n1 | 25.7 | 58.3 | – | –
COC(=O)c1cc(-c2ccc(Cl)cc2)n(/C(=N\c2ccc(OC)cc2)c2ccccc2)n1 | 3.9 | – | 78.4 | –
COC(=O)c1cc(-c2ccc(Cl)cc2)n(/C(=N\C2CCCCC2)c2ccccc2OC)n1 | 12.9 | – | 69.2 | –
CC/N=C(/c1ccccc1)n1nc(C(=O)OC)cc1C | 34 | – | 54.9 | –
COC(=O)c1cc(C)n(/C(=N\c2ccccc2)c2ccccc2C)n1 | 21.4 | 57.7 | – | –
COC(=O)c1cc(C)n(/C(=N\c2cccc(OC)c2)c2ccccc2)n1 | 22 | 63 | – | –
C=CC/N=C(/c1ccccc1)n1nc(C(=O)OC)cc1C | 7 | – | 69.6 | –
COc1ccc(/N=C(/c2ccccc2)n2nc(C)cc2C)cc1 | 27.2 | 60.6 | – | –
COC(=O)c1cc(C)n(/C(=N\c2ccc(OC)c(OC)c2)c2ccccc2)n1 | 34.1 | 58 | – | –
COC(=O)c1cc(C)n(/C(=N\C2CCCCC2)c2ccccc2)n1 | 34.5 | 52.1 | – | Reduction (Cavia porcellus [13]): 0%; LD50 [9]: 1000 mg/kg; Reduction (Rattus norvegicus [15]): 29.5%; LD50 [11]: 1000 mg/kg; Reduction (Rattus norvegicus [29]): 7.6%; Reduction (Rattus norvegicus [2]): 27%; Reduction (Rattus norvegicus [30]): 32%
